The subject of experiment [1] is ZR-75-1. Kind of experiment: Anticancer activity against human ZR-75-1 cells after 48 hrs by SRB assay. It is filed as functional. Particulars: ZR-75-1, 48 h. The gist of the method:
(§1)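 Cells grown in RPMI 1640 with 10% FBS and 2 mM L-glutamine, plated at densities set by doubling time, and preincubated 24 h at 37 °C, 5% CO2. Compounds were tested at four concentrations (0.1, 1, 10, 100) in triplicate wells with 48 h continuous exposure. Cells were fixed with cold TCA (10% final, 60 min, 4 °C) and stained with 0.4% SRB in 1% acetic acid (20 min, RT). Dye was eluted with 10 mM Trizma base and read at 540 nm (690 nm reference). Percent growth is relative to control wells, plate by plate.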
For orientation: The SRB assay estimates cell density from bound dye.

Experiment [2] concerns A2780. As to the kind of experiment: Anticancer activity against human A2780 cells after 48 hrs by SRB assay. It is filed as functional. The conditions noted are these: A2780, 48 h. The gist of the method: (§2)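 Grown in RPMI 1640 with 10% FBS and 2 mM L-glutamine at 37 °C, 5% CO2. Seeded at densities set by doubling time, then preincubated 24 h. Continuous 48 h drug exposure at four concentrations (0.1, 1, 10, 100), triplicate wells. Fixed with cold TCA (final 10%) at 4 °C, 60 min. Stained with 0.4% SRB in 1% acetic acid, eluted with 10 mM Tris base, read at 540/690 nm. Percent growth versus control wells.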

Experiment [3] relates to KB. Kind of experiment: Anticancer activity against human KB cells after 48 hrs by SRB assay. It is filed as functional. Summed up: as §2
Experiment [4] deals with SiHa. As to the kind of experiment: Anticancer activity against human SiHa cells after 48 hrs by SRB assay. It is filed as functional. Summed up:
as §1

The subject of experiment [5] is A-375. Kind of experiment: Cell cycle arrest in human A375 cells assessed as accumulation at G0/G1 phase at 4 uM after 24 hrs using propidium iodide staining by FACS. The class given is functional. The gist of the method: (§3)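 Treated A375 cells (24 h) were harvested with trypsin-EDTA and fixed in ice-cold 70% ethanol (4 °C, 30 min). After a PBS wash, they were incubated with 1 mg/mL RNase A (37 °C, 30 min) and stained with propidium iodide solution containing trisodium citrate and Triton X-100. DNA content was measured by flow cytometry on 20,000 events. Controls were DMSO-treated.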

For experiment [6], the system named is A-375. As to the kind of experiment: Cell cycle arrest in human A375 cells assessed as accumulation at S phase at 4 uM after 24 hrs using propidium iodide staining by FACS. The class given is functional. The gist of the method:
as §3
In general terms: A flow cytometer gives signals particle by particle.

The test system of experiment [7] is A-375. As to the kind of experiment: Cell cycle arrest in human A375 cells assessed as accumulation at G2/M phase at 4 uM after 24 hrs using propidium iodide staining by FACS. The class given is functional. The gist of the method: as §3
The test system of experiment [8] is A-375. Kind of experiment: Induction of apoptosis in human A375 cells assessed as increase in PPAR protein level at 4 uM after 24 hrs by Western blotting. It is filed as functional, cell-based. Summed up:
(§4)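 A375 cells were treated for 24 h and lysed in ice-cold RIPA buffer (1% NP-40, 0.5% deoxycholate, 0.1% SDS, protease inhibitors). Protein was quantified by Bradford assay, and 30 µg/lane was run on 12% SDS-PAGE and transferred to PVDF. Membranes were blocked 2 h at RT in TBST with 5% blocker, incubated with primary antibody overnight at 4 °C, then with HRP secondary (1:2000, 1 h, RT). Detection was by chemiluminescence, with β-actin as loading control.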

Experiment [9] concerns A-375. Kind of experiment: Induction of apoptosis in human A375 cells assessed as reduction in CDK2 protein level at 4 uM after 24 hrs by Western blotting. The class given is functional, cell-based. Summed up: as §4
Background: Immunoblotting shows a protein as a band on a membrane.

For experiment [10], the system named is A-375. Kind of experiment: Induction of apoptosis in human A375 cells assessed as caspase3 activation at 4 uM after 24 hrs by fluorimetry. It is filed as functional, cell-based. Summed up:
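Caspase-3 activity was measured by a fluorometric assay on lysates of treated and untreated A375 cells.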

The source made the active and inactive calls. No cut-off for these calls is given here. A value given as a limit tells only on which side of the number the result lay.

For `COc1cc(C2=NOC(c3cc(OC)c(OC)c(OC)c3)C2)ccc1OCCCCCOc1cc2c(cc1OC)C(=O)N1CCC[C@H]1C=N2` (stereo not given in full), the GI50 in [1], in experiment [2], in experiment [3] and in experiment [4] was < 100 nM in each case. In addition, the figures for the Activity in [5], in experiment [6] and in experiment [7] were 92.45%, 6.4% and 1.15%, respectively. Besides, the result in experiment [8], in experiment [9] and in experiment [10] was Active.

For the origin of these results see ChEMBL document CHEMBL1240422, “Design, synthesis and biological evaluation of 3,5-diaryl-isoxazoline/isoxazole-pyrrolobenzodiazepine conjugates as potential anticancer agents” (2010).
